Test [1] concerns Plasmodium falciparum. Briefly: Antimalarial activity against multidrug-resistant Plasmodium falciparum K1 assessed as reduction in parasite growth by [3H]-hypoxanthine uptake assay. The class given is functional, organism-based. A digest of the protocol: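 P. falciparum K1 (multidrug-resistant) maintained in continuous in vitro culture. Microculture radioisotope technique: growth measured as [3H]-hypoxanthine uptake. IC50 is the concentration giving 50% reduction in parasite growth. Dihydroartemisinin was the positive control.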

Test [2] deals with KB. Briefly: Cytotoxicity against human KB cells up to 10 uM by colorimetric method. It counts as functional, cell-based.
The test system of test [3] is MCF7. Briefly: Cytotoxicity against human MCF7 cells up to 10 uM by colorimetric method. The class given is functional, cell-based.
Test [4] concerns NCI-H187 (human). Briefly: Cytotoxicity against human NCI-H187 cells up to 10 uM by colorimetric method.

The structures appear in SMILES notation. Calls of active or inactive are those of the source. The rule behind the calls is not given here.

With `CC1=CC[C@@H]([C@@H](C)[C@H]2CC[C@@]3(C)C4=C(C=C5C=CC(=O)OC(C)(C)[C@@H]5CC4)CC[C@]23C)OC1=O`, in test [1], the IC50 (commonly the concentration that gives 50% inhibition) came out at 6 µM. For the same compound, the result in test [2], in test [3] and in test [4] was inactive.
Consider `CC1=CC[C@]2(OC[C@]34CCC5=C(CC[C@@H]6C(=C5)C=CC(=O)OC6(C)C)[C@]3(C)CC[C@@H]4[C@@H]2C)OC1=O`, for which, in test [1], the IC50 amounted to 10 µM. For the same compound, the outcome in test [2], in test [3] and in test [4] was inactive.
On to `C[C@H]1[C@@H](O)O[C@@H]2O[C@@]3(C)CC[C@H]4[C@H](C)CC[C@@H]1[C@@]24OO3` [ARTENIMOL], for which, in test [1], the IC50 turned out to be 0.004 µM.
On to `CC(=O)O[C@@H]1C[C@H]([C@H](C)[C@H]2CC=C(C)C(=O)O2)[C@@]2(C)CCC3=C(CC[C@@H]4C(=C3)C=CC(=O)OC4(C)C)[C@]12C` [COLOSSOLACTONE E], for which, in test [1], the IC50 was found to be 10 µM. The result in test [2], in test [3] and in test [4] was inactive.

(Values after ChEMBL document CHEMBL3352680, “Triterpene lactones from cultures of Ganoderma sp. KM01” (J Nat Prod, 2014).)
